Measured values: ChEMBL document CHEMBL1144225, “Synthesis and anticonvulsant activities of N-benzyl (2R)-2-acetamido-3-oxysubstituted propionamide derivatives” (Bioorg Med Chem, 2008)

Columns and labels:
[1] = Neurotoxicity in ip dosed albino mouse by rotarod test; format: toxicity, organism-based; conditions: in vivo
Outline: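 Mice dosed intraperitoneally and tested on the rotorod for neurologic toxicity. Dose-effect data taken at the time of peak effect, given in hours.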

[2] = organism: Mus musculus; assay: Protective index, ratio of TD50 for albino mouse by rotarod test to ED50 for albino mouse by MES seizure test; format: functional
Outline: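 Protective index calculated as TD50/ED50. TD50 is from the mouse rotorod test and ED50 from the MES test, both after intraperitoneal dosing at the time of peak effect.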

[3] = test system: Mus musculus; assay: Anticonvulsant activity in ip dosed albino mouse by MES seizure test; format: functional
Outline: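 Mice dosed intraperitoneally and challenged by maximal electroshock (MES). Dose-effect data taken at the time of peak effect, given in hours.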

## CC(=O)N[C@H](COC(C)C)C(=O)NCc1ccccc1
[1]
  TD50: 77 mg/kg
[2]
  Ratio TD50/ED50: 3.3
[3]
  ED50: 23 mg/kg

## CCOC[C@@H](NC(C)=O)C(=O)NCc1ccccc1
[1]
  TD50: 44 mg/kg
[2]
  Ratio TD50/ED50: 5.6
[3]
  ED50: 7.9 mg/kg

## COCCOCCOC[C@@H](NC(C)=O)C(=O)NCc1ccccc1
[1]
  TD50: > 300 mg/kg
[3]
  ED50: > 300 mg/kg

## CC(=O)N[C@H](COC(C)(C)C)C(=O)NCc1ccccc1
[1]
  TD50: 100 mg/kg
[3]
  ED50: 30 mg/kg

## CC(=O)N[C@H](COc1ccccc1)C(=O)NCc1ccccc1
[1]
  TD50: 30 mg/kg
[3]
  ED50: 100 mg/kg

## CCC1(c2ccccc2)C(=O)NC(=O)NC1=O [PHENOBARBITAL]
[3]
  ED50: 22 mg/kg

## CCCC(CCC)C(=O)[O-].[Na+] [VALPROATE SODIUM]
[3]
  ED50: 270 mg/kg
